Source: ChEMBL document CHEMBL1135167, “Synthesis and antifungal activity of the 2,2,5-tetrahydrofuran regioisomers of SCH 51048” (2002)

Legend:
Type in all cases: functional
Candida = assay: Compound was tested for inherent antifungal geometric minimum inhibitory concentration (GMMIC) against Candida albicans and Candida tropicalis in serial dilution from 64 to 0.0313 ug/mL
Method in brief: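 Eagle's minimum essential medium, pH 7.0. Compound in DMSO or ethanol, serially diluted in medium, inoculum 5×10^2/cc. Incubated at 37 °C under CO2 for 48 h. MIC is the lowest concentration with complete visible growth inhibition in microtiter wells. Geometric mean over C. albicans and C. tropicalis strains.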

Arthrodermataceae = assay: Compound was tested for inherent antifungal geometric minimum inhibitory concentration (GMMIC) against Dermatophytes in serial dilution from 64 to 0.0313 ug/mL
Method in brief: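 Sabouraud dextrose broth, pH 5.7, inoculum ~10^4/cc, 27 °C, read visually at 72 h. MIC is the lowest concentration giving complete growth inhibition. Compound in DMSO or ethanol, serially diluted in broth. Geometric mean over T. mentagrophytes D24 and D30, T. rubrum D54 and D61, T. tonsurans D73 and M. canis D18.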

Aspergillus sp. = assay: Compound was tested for inherent antifungal geometric minimum inhibitory concentration (GMMIC) against Aspergillus in serial dilution from 64 to 0.0313 ug/mL
Method in brief: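 Broth microdilution in Sabouraud dextrose broth, pH 5.7. Compound dissolved in DMSO or ethanol and serially diluted in medium. Inoculum ~10^4/cc, incubated at 27 °C for 72 h. MIC is the lowest concentration giving complete growth inhibition by visual reading. Geometric mean taken across the Aspergillus isolates.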

Structure (SMILES) | GMMIC (Candida) | GMMIC (Arthrodermataceae) | GMMIC (Aspergillus sp.)
CCC(CC)n1ncn(-c2ccc(N3CCN(c4ccc(OC[C@H]5CO[C@](Cn6cncn6)(c6ccc(F)cc6F)C5)cc4)CC3)cc2)c1=O | 0.27 µg/mL | >=128 ug ml-1 | >=128 ug ml-1
CCC(CC)n1ncn(-c2ccc(N3CCN(c4ccc(OC[C@H]5CC[C@](Cn6cncn6)(c6ccc(F)cc6F)O5)cc4)CC3)cc2)c1=O | 0.02 µg/mL | >=0.35 ug ml-1 | 0.25 µg/mL
CCC(CC)n1ncn(-c2ccc(N3CCN(c4ccc(OC[C@@H]5CO[C@@](Cn6cncn6)(c6ccc(F)cc6F)C5)cc4)CC3)cc2)c1=O | <=0.04 ug ml-1 | >=0.06 ug ml-1 | 0.04 µg/mL
CCC(CC)n1ncn(-c2ccc(N3CCN(c4ccc(OC[C@@H]5CC[C@@](Cn6cncn6)(c6ccc(F)cc6F)O5)cc4)CC3)cc2)c1=O | <=0.1 ug ml-1 | >=128 ug ml-1 | >=128 ug ml-1
CCC(C)n1ncn(-c2ccc(N3CCN(c4ccc(OCC5COC(Cn6cncn6)(c6ccc(Cl)cc6Cl)O5)cc4)CC3)cc2)c1=O (racemic) [ITRACONAZOLE] | 0.04 µg/mL | >=0.89 ug ml-1 | 0.3 µg/mL
